From ChEMBL document CHEMBL4513216, “Probing the Open Global Health Chemical Diversity Library for Multistage-Active Starting Points for Next-Generation Antimalarials” (ACS Infect Dis, 2020) come the findings set out here.

The series in a line: Toxicity liver stage against HepG2, at 10uM. Further details: test concentration 10 uM, cell line HepG2-A16-CD81EGFP. The format is cell-based. Particulars: human, HepG2-A16-CD81EGFP cells; read-out: INHIBITION
The essentials:
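Uninfected HepG2-A16-CD81EGFP cells, 3 × 10^3 per well, 1536-well, plated on prespotted compound at 10 μM final, parasite-free screening media added to match infected plates; puromycin 10 μM positive, DMSO 0.5% negative; run in parallel with 48 h PbLuc assay at 37 °C, 5% CO2; viability by CellTiter-Glo luminescence, normalized to controls.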
`O=C1CCC2(CCN(Cc3ccc(F)cc3Cl)CC2)CN1CCO`: the cytotoxicity at 10 µM was found to be 5.29%.

In the case of `Cc1ccc(C(=O)N2CCN(Cc3cccs3)CC2)c(=O)[nH]1`, the cytotoxicity at 10 µM was -8.39%.

`Cn1c(=O)ccn(CC(=O)NCC2Cc3ccccc3O2)c1=O` (centres undefined): the cytotoxicity at 10 µM was -0.387%.

Consider `CN(C)C(=O)CN1CCCC2(CCN(c3ccsc3)C2=O)C1` (centres undefined), for which the cytotoxicity at 10 µM stood at 9.88%.

As to `Cc1ncsc1CCC(=O)NC1CCN(c2ccc(Cl)nn2)CC1`, the cytotoxicity at 10 µM is -2.5%.

In the case of `CC(OCC1CC1)C(=O)Nc1nccn1Cc1ccccc1` (centres undefined), the cytotoxicity at 10 µM was -6.79%.

With `CCc1oc(C(=O)NCCNS(C)(=O)=O)cc1CN1CCCC1`, the cytotoxicity at 10 µM worked out at 5.53%.

`CCC(=O)N1CCCN(C(=O)C2SCCc3sccc32)CC1` (centres undefined): the cytotoxicity at 10 µM was -8.98%.

Turning to `Cn1cccc1C(=O)NCc1cnc2n1CCN(CC1CC1)C2`, the cytotoxicity at 10 µM is 11.8%.

As for `c1csc(CN2C[C@H](OCC3CCOCC3)[C@H]3COC[C@H]32)n1`, the cytotoxicity at 10 µM is -3.76%.

For the compound `CCCNc1ccc(C(=O)NCCc2ccc(Cl)cc2)cn1`, the cytotoxicity at 10 µM is -1.05%.

Consider `Cn1ccc(NC(=O)NC2CCCN(c3ccccc3Cl)C2=O)n1` (centres undefined), for which the cytotoxicity at 10 µM is -49.4%.

On to `CC(C)n1c(C2CCCN(CC(=O)NC3CC3)C2)nc2ccccc21` (centres undefined), for which the cytotoxicity at 10 µM was -5.54%.

Consider `Cc1c(Cl)cc(C(=O)NCCc2ncnn2C)cc1Cl`, for which the cytotoxicity at 10 µM turned out to be 6.07%.

For the compound `NC(=O)CC1CCN(C(=O)NCc2ccc(-c3ccn[nH]3)cc2)CC1`, the cytotoxicity at 10 µM was -2.38%.

Take `CCc1nc(CN2CCCC(N(C)Cc3nc(C)c(C)o3)C2)no1` (centres undefined): the cytotoxicity at 10 µM was -16.5%.

Consider `CNC(=O)c1[nH]nc2ccc(I)cc12`, for which the cytotoxicity at 10 µM was -61.9%.

Take `Cc1noc(C)c1CN1CC[C@H]2OCC[C@@]2(C(=O)NC2CCCC2)C1`: the cytotoxicity at 10 µM was -75.7%.

`Cc1cc(CS(=O)(=O)NC2CCCc3ccccc32)on1` (centres undefined): the cytotoxicity at 10 µM was -1.57%.

For the compound `Cc1nn(C)c(C)c1C(C(=O)O)N1CC=C(c2ccccc2)CC1` (centres undefined), the cytotoxicity at 10 µM is -2.11%.

`CN(Cc1cccc(C#N)c1)C(=O)C1CC(c2cccc(F)c2)=NO1` (centres undefined): the cytotoxicity at 10 µM stood at 1.85%.

`c1cncc(O[C@H]2COCCN(CC3CC3)C2)c1`: the cytotoxicity at 10 µM turned out to be 3.38%.

Consider `CN1CCCC[C@@H]2[C@H]1[C@@H](c1ccccc1)CCN2C(=O)c1cnccn1`, for which the cytotoxicity at 10 µM is -3.81%.

With `Fc1ccc(-c2noc(CN3CCC(c4cc[nH]n4)CC3)n2)cc1`, the cytotoxicity at 10 µM is 18.4%.

For `CCN(CC)C(=O)NCCc1ccn(-c2ccccc2)n1`, the cytotoxicity at 10 µM is -14%.

With `O=C1[C@@H]2CCN(Cc3ccc(F)cc3)C[C@@H]2OCCN1c1cccnc1`, the cytotoxicity at 10 µM amounted to 8.82%.

Consider `COCc1cn(C[C@H]2CC3CCN2C[C@@H]3C(=O)Nc2ccccc2)nn1` (some centres undefined), for which the cytotoxicity at 10 µM was -0.522%.

`Cc1nc(NCc2scnc2-c2ccccc2)cc(C2CCNCC2)n1`: the cytotoxicity at 10 µM is 1.69%.

As to `CCCn1c(NCCc2ccccc2)nc2c(C)nn(C)c2c1=O`, the cytotoxicity at 10 µM is 66.4%.

With `Clc1ccccc1-c1nc(CNCCn2cccn2)cs1`, the cytotoxicity at 10 µM was -3.45%.

Turning to `O=C(CCNc1ccc(Cl)cn1)NCc1ccncc1`, the cytotoxicity at 10 µM is -2.31%.

As for `Cc1cc(NC(=O)CN2CCC(N3CCNC3=O)CC2)on1`, the cytotoxicity at 10 µM was found to be 2.99%.

For `CCc1nnc2n1CCN(Cc1csc(-c3ccc(C)o3)n1)C2`, the cytotoxicity at 10 µM is -1.5%.

Turning to `O=C(NCCn1ccnc1)c1csc2c1CCCC2`, the cytotoxicity at 10 µM is -1.34%.

`CN(Cc1nccn1CC(F)(F)F)C(=O)c1cccc(N(C)C)c1`: the cytotoxicity at 10 µM was determined as 3.92%.

In the case of `O=C(O)[C@H]1OCC(=O)N(Cc2cccc(F)c2)[C@@H]1c1ccc(Cl)cc1`, the cytotoxicity at 10 µM is 8.9%.

For `CCOCC(=O)N(C)Cc1nc(C(F)(F)F)cs1`, the cytotoxicity at 10 µM is 2.49%.

`Cc1noc(C)c1CNc1ccc2nc(C3CC3)sc2c1`: the cytotoxicity at 10 µM came out at 10.8%.

Turning to `Cc1nc(CN(C)C2CCCN(c3cccnn3)C2)no1` (centres undefined), the cytotoxicity at 10 µM is -7.1%.
